Experimental data reported in PubChem BioAssay.
Calls of active or inactive are those of the source.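 How the source made its calls, unless noted: active means viability at or below 10% of carrier control in both of two separate runs; inconclusive means viability at or below 10% in only one of the two runs; inactive means the rest.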

Legend:
[1] = reducers of endogenous Her2 protein level, primary screen, SKBR3 breast tumor cells, AlphaScreen, ATP viability (AID 461;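 active means Her2 level under about 52% in both replicate screens, with viability over 70% of control, limit read from the data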;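 on Her2 level: lower value means less Her2 protein in the cells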;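 on viability: percent of carrier control wells set as 100% viability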); details: 18-24 h, measured here: SKBR3 viability, ATP luminescence, at 10 µM
[2] = target: Receptor tyrosine-protein kinase erbB-2 (Homo sapiens) (UniProt P04626); test: as above; details: 18-24 h, at 10 µM, stronger effect = lower value
Receptor tyrosine-protein kinase erbB-2 (Homo sapiens), sequence (P04626 whole entry, looked up): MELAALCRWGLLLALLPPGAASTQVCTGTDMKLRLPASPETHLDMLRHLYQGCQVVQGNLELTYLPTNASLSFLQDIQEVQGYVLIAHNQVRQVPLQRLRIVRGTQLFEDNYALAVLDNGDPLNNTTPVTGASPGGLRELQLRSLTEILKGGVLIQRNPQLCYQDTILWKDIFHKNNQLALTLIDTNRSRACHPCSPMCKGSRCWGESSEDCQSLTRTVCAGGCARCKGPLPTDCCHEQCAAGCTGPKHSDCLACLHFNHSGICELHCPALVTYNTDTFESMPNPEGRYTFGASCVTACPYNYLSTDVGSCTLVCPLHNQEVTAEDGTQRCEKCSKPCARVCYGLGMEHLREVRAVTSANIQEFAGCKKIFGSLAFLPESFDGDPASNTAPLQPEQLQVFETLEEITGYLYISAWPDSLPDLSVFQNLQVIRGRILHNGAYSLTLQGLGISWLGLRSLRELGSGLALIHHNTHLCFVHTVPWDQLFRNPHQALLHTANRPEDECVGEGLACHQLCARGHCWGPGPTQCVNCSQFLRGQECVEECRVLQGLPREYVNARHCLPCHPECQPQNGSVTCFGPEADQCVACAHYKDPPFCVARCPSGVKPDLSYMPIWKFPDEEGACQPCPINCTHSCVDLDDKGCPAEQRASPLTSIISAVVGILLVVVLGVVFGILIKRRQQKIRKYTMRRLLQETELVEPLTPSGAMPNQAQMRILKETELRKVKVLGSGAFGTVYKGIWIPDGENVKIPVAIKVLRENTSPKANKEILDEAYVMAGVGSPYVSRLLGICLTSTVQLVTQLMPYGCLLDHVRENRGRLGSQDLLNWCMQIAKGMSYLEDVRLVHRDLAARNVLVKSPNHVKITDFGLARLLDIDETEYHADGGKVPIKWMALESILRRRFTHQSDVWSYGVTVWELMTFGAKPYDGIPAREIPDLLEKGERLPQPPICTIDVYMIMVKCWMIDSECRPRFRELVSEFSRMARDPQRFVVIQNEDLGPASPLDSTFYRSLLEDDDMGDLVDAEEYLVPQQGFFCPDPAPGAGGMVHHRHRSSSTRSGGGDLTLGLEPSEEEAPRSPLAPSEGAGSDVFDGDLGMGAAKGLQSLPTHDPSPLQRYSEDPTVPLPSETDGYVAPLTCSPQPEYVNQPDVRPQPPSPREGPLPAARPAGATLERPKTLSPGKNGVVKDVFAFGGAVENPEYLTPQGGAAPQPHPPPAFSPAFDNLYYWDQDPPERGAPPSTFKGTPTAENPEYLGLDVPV

[3] = SK-BR-3 cell growth inhibitors, pilot screen, 24 h, human (AID 572); details: SK-BR-3 viability, CellTiter-Glo luminescence, at 10 µM, stronger effect = lower value;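 further: compound exposure lasted between 18 and 24 h rather than exactly 24 h; 100% = carrier-treated control wells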
[4] = HUVEC growth inhibition – cell-based, human, primary screen (AID 575;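 active means viability at or below 30% in both replicate assays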;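 further: 100% = median of untreated cell wells with 0.1% DMSO on each plate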); details: HUVEC proliferation, CellTiter-Glo luminescence, 72 h; at 10 µM; stronger effect = lower value
Outline: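 Test system: HUVEC primary cells. Quantity: 1250 endothelial cells in each well. Dosing: single-point 10 µM, DMSO 0.1% final. Incubation: 72 h treatment at 37 °C. Measured by: CTG luminescence. Control set: DMSO cell controls and MePR drug controls. Plate: collagen-coated 384-well format.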

[5] = growth inhibitors of H69AR lung tumor, primary screen, human, duplicate replicates (AID 580;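 active means viability at or under a set limit in both replicates, limit being median viability minus 3 SD, cut at about 48% in these data, passing the limit was not always enough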;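 further: 100% = mean luminescence of untreated wells and 0% = no signal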); details: H69AR lung tumor cells viability, ATP luminescence, 72 h; at 10 µM; stronger effect = lower value
[6] = reversal of MRP1-mediated doxorubicin resistance, pilot screen, H69AR cells, doxorubicin co-treatment (AID 601;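 active means viability loss from added drug above about 55%, and viability with drug at most 40%, in both replicates, limit read from the data, passing the limit was not always enough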); details: CellTiter-Glo, 72 h, at 10 µM; for differential viability (reversal): stronger effect = higher value
[7] = 384-well plate pilot, post-Golgi transport modulator project, inhibition of yeast transport mutant growth (AID 636; in the data active means inhibition above about 31%); details: absorbance 615 nm, about 18 h, stronger effect = higher value
[8] = growth suppression of yeast trafficking mutant, preliminary HTS, modulators of trafficking downstream of Golgi apparatus project, 1536-format plate, OD 615 nm (AID 637; in the data active means inhibition above about 30%); details: yeast transport mutant growth, absorbance 615 nm, 18 h; stronger effect = higher value
[9] = H69AR cells + 2 uM doxorubicin, measured here: viability with 2 uM doxorubicin, stronger effect = lower value
[10] = H69AR cells, compound alone cytotoxicity

SMILES	viability [1] [%]	Her2 level [2]	viability [3]	viability [4]	viability [5]	differential viability (reversal) ([6]; H69AR cells + 2 uM doxorubicin)	viability [6, 9] [%]	viability [6, 10] [%]	inhibition [7]	inhibition [8]
Cc1cc(C)n2nc(C(=O)NCc3ccco3)nc2n1	101	90% (inactive)	101% (inactive)	91.4% (inactive)	99% (inactive)	4.53% (inactive)	94.5	99	-0.26% (inactive)	-5.32% (inactive)
CCOC(=O)c1[nH]c(C)c(C(=O)N2CCN(c3ccc(F)cc3)CC2)c1C	107	84% (inactive)	107% (inactive)	107% (inactive)	92.3% (inactive)	2.1% (inactive)	90.2	92.3	-2.37% (inactive)	-4.44% (inactive)
CCC(Sc1nc(-c2ccccc2)c(C#N)c(=O)[nH]1)C(=O)Nc1cc(C)on1 (stereo not given)	90.5	111% (inactive)	90.5% (inactive)	83% (inactive)	101% (inactive)	0.62% (inactive)	101	101	-1.54% (inactive)	-8.67% (inactive)
CCOC(=O)C1=C(C)N=C2SCCC(=O)N2C1c1cc(Br)ccc1OC (stereo not given)	94.5	91% (inactive)	94.5% (inactive)	107% (inactive)	92% (inactive)	1.69% (inactive)	90.3	92	-7.67% (inactive)	0% (inactive)
O=C(Nc1cccc(NC(=O)c2cccnc2)c1)c1cccnc1	89	80% (inactive)	89% (inactive)	119% (inactive)	86.7% (inactive)	-2.21% (inactive)	88.9	86.7	-5% (inactive)	1.67% (inactive)
CCC(=O)N1CCc2cc(Br)cc(S(=O)(=O)N3CCCCCC3)c21	88.5	87% (inactive)	88.5% (inactive)	97.2% (inactive)	95.5% (inactive)	2.03% (inactive)	93.4	95.5	-3.03% (inactive)	4.91% (inactive)
COc1cccc(S(=O)(=O)Nc2cccnc2)c1	98	107% (inactive)	98% (inactive)	88.2% (inactive)	103% (inactive)	12.3% (inactive)	90.3	103	-0.4% (inactive)	-3.71% (inactive)
O=C(O)COc1ccc(Oc2ccccc2)cc1	102	106% (inactive)	102% (inactive)	96.1% (inactive)	109% (inactive)	13.3% (inactive)	96	109	0.26% (inactive)	-3.55% (inactive)
c1cn(CC2(Cn3ccnc3)COC2)cn1	103	70.5% (inactive)	103% (inactive)	83% (inactive)	99.7% (inactive)	12% (inactive)	87.8	99.7	-3.77% (inactive)	-0.79% (inactive)
COc1ccccc1NC(=O)C1=C(C)Nc2nc(CCCO)nn2C1c1cccnc1 (stereo not given)	132	94.5% (inactive)	132% (inactive)	95.7% (inactive)	96.2% (inactive)	11% (inactive)	85.2	96.2	-6.36% (inactive)	-3.81% (inactive)
CCOc1ccc(C(=O)OCc2nnc(-c3cccs3)o2)cc1OC	106	96% (inactive)	106% (inactive)	116% (inactive)	99.9% (inactive)	25.9% (inactive)	74	99.9	-3.12% (inactive)	2.38% (inactive)
Cc1cccc(-c2nc(CN3CCCC(C(=O)NC4CCCC4)C3)c(C)o2)c1 (stereo not given)	86	86.5% (inactive)	86% (inactive)	72.3% (inactive)	84.2% (inactive)	-11.2% (inactive)	95.4	84.2	1.73% (inactive)	2.9% (inactive)
NC(=O)COC(=O)c1ccc(S(=O)(=O)N2CCCCCC2)cc1	93	104% (inactive)	93% (inactive)	92.8% (inactive)	88% (inactive)	-2.85% (inactive)	90.9	88	-2.82% (inactive)	-7.67% (inactive)
Cc1cc(C)n2nc(SCc3cc(=O)n4ccccc4n3)nc2n1	100	72.5% (inactive)	100% (inactive)	107% (inactive)	101% (inactive)	5.5% (inactive)	95.3	101	-4.47% (inactive)	-1% (inactive)
COc1ccc2nc3oc(C(=O)N4CCCCC4)cc3cc2c1	98	90.5% (inactive)	98% (inactive)	86.5% (inactive)	86.7% (inactive)	2.71% (inactive)	83.9	86.7	-5.26% (inactive)	-3.67% (inactive)
Cc1ccc2cc3cc(C(=O)NCCN4CCOCC4)oc3nc2c1	99	79.5% (inactive)	99% (inactive)	86% (inactive)	96.6% (inactive)	9.98% (inactive)	86.6	96.6	-5.13% (inactive)	8.67% (inactive)

SMILES	viability [1] [%]	Her2 level [2]	viability [3]	viability [4]	viability [5]	differential viability (reversal) ([6]; H69AR cells + 2 uM doxorubicin)	viability [6, 9] [%]	viability [6, 10] [%]	inhibition [7]	inhibition [8]
COc1cc(OC)c(C2N(C)c3ccccc3N2C)cc1OC	91.5	112% (inactive)	91.5% (inactive)	86.7% (inactive)	107% (inactive)	8.16% (inactive)	98.4	107	-5.68% (inactive)	4.26% (inactive)
CCOC(=O)c1c(C)oc2ccc(OCC(N)=O)cc12	120	95% (inactive)	120% (inactive)	72.3% (inactive)	97.1% (inactive)	1.68% (inactive)	95.4	97.1	-0.79% (inactive)	-5.4% (inactive)
N#Cc1c(/N=C/c2ccco2)sc2c1CCC2	99	139% (inactive)	99% (inactive)	85.2% (inactive)	85.7% (inactive)	-1.43% (inactive)	87.1	85.7	-2.76% (inactive)	11.2% (inactive)
Cc1nc2sc(C(c3cccc(F)c3)N3CCOCC3)c(O)n2n1 (stereo not given)	117	93.5% (inactive)	117% (inactive)	90.8% (inactive)	94.7% (inactive)	7.72% (inactive)	87	94.7	-4.79% (inactive)	-3.65% (inactive)
CCOC(=O)C(CCc1nnc(N)s1)C(=O)OCC	87.5	89% (inactive)	87.5% (inactive)	110% (inactive)	108% (inactive)	12.8% (inactive)	95.2	108	-4.53% (inactive)	-0.48% (inactive)
Cc1sc(NC(=O)CSc2nnc(COc3ccccc3)n2C)c(C#N)c1C	83	75.5% (inactive)	83% (inactive)	72.2% (inactive)	70.3% (inactive)	-3.05% (inactive)	73.3	70.3	-1.3% (inactive)	-7.3% (inactive)
CC1CCN(C(=O)CN2C(=O)C(C)(C)Oc3ccc(C(=O)NC4CCCC4)cc32)CC1	82	104% (inactive)	82% (inactive)	83.1% (inactive)	93.4% (inactive)	4.5% (inactive)	88.9	93.4	-5% (inactive)	-7.05% (inactive)
COc1ccc(Cc2nnc(NC(=O)Cc3cccs3)s2)cc1	104	112% (inactive)	104% (inactive)	103% (inactive)	106% (inactive)	5.58% (inactive)	101	106	0.41% (inactive)	-4.29% (inactive)
CCCCSc1cc(C)nc2ncnn12	98.5	131% (inactive)	98.5% (inactive)	75.2% (inactive)	99.7% (inactive)	-1.97% (inactive)	102	99.7	5.71% (inactive)	-0.67% (inactive)
COc1ccc(-c2nc(C#N)c(N3CCN(c4ccccc4)CC3)o2)cc1	94.5	98.5% (inactive)	94.5% (inactive)	94.7% (inactive)	105% (inactive)	11.7% (inactive)	93.8	105	-2.05% (inactive)	3.33% (inactive)
O=c1c2cc(N3CCOCC3)ccc2[nH]c(=S)n1CCCN1CCCC1	89	78% (inactive)	89% (inactive)	86% (inactive)	100% (inactive)	14.6% (inactive)	85.4	100	-5.41% (inactive)	6.89% (inactive)
CCC(c1nnnn1C(C)(C)C)N1CCN(C2CCCC2)CC1 (stereo not given)	98.5	114% (inactive)	98.5% (inactive)	103% (inactive)	107% (inactive)	17.5% (inactive)	89.3	107	1.2% (inactive)	4.59% (inactive)
Cc1ccccc1NC(=O)Cc1nnc(SCC(=O)N2CCN(c3ccccc3)CC2)n1C	110	108% (inactive)	110% (inactive)	101% (inactive)	98.2% (inactive)	5.74% (inactive)	92.5	98.2	-5.53% (inactive)	-6.67% (inactive)
CNC(=O)CSc1nnc(-c2ccc(S(=O)(=O)N3CCCC3)cc2)n1-c1cccc(C)c1C	79.5	78.5% (inactive)	79.5% (inactive)	86.4% (inactive)	88.9% (inactive)	11.7% (inactive)	77.2	88.9	-4.86% (inactive)	-1.15% (inactive)
Cc1ccc(CSC2=NCCN2C(=O)C2CC2)cc1	100	88% (inactive)	100% (inactive)	83.3% (inactive)	97% (inactive)	10.7% (inactive)	86.3	97	-8.11% (inactive)	8.57% (inactive)
CCOc1ccc(C(=O)N2CCN(c3ccccc3)CC2)cc1OCC	104	102% (inactive)	104% (inactive)	90% (inactive)	83.5% (inactive)	-14.8% (inactive)	98.3	83.5	2.47% (inactive)	9.51% (inactive)
